Screening data deposited in PubChem by Johns Hopkins Ion Channel Center.
KCNK3 inh: human KCNK3 channel inhibition, primary screen. hit rate 0.84% among 340,000. CHO-KCNK3 thallium flux, FluxOR fluorescence; active compounds read low. B-score at 10 µM. O14649;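 active = B-score under library mean minus 4 SD, starting fluorescence ratio at most library mean plus 5 SD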;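 also: more negative B-score means stronger inhibition of thallium flux through KCNK3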
Kir21 block: inhibitors of mouse Kir2.1 inward-rectifier potassium channel | HEK293-Kir2.1, FluxOR thallium flux fluorescence; active compounds read low | P35561 | hit rate 0.85% among 310,000 | B-score at 10 µM | AID 1672;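 active = fluorescence ratio B-score at or below minus 3 SD of library scores, with starting-brightness B-score within 2 SD, cut at about -4.2 in these data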;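 also: channel flux triggered by added potassium and thallium sulfate stimulus; B-score of peak minus minimum fluorescence over baseline after thallium stimulus; more negative B-score means stronger Kir2.1 block with less thallium influx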
KCNQ1 pot: potentiators or activators of human KCNQ1 potassium channel; P51787; CHO-K1 KCNQ1, thallium flux FluxOR fluorescence; active compounds read high; B-score at 10 µM; hit rate 0.35% among 310,000;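 active = fluorescence ratio B-score, a plate-corrected score, at least three library SD, with initial intensity B-score within 5 SD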
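Assay system: stable KCNQ1 CHO-K1 line; medium: assay buffer, equal DMSO in all wells; timing: 90 min dye loading and 20 min compound exposure, both at room temperature; technique: kinetic FluxOR thallium fluorescence, 10-s 1-Hz baseline, 110-s post-stimulus read; read-out basis: B score of baseline-normalized fluorescence ratio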
hERG rescue: compounds protecting human hERG from proarrhythmic drug block; AID 1511; hit rate 0.51% among 310,000; Q12809; CHO-hERG, FluxOR thallium flux, dofetilide IC70 present; activation (rescue from dofetilide block), less the hit threshold, % at 10 µM;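 active = activation above the mean of controls blocked by dofetilide plus 5 SD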;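 also: thallium influx through hERG after potassium depolarization seen as dye fluorescence rise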
Target sequence (Q12809 whole entry, looked up): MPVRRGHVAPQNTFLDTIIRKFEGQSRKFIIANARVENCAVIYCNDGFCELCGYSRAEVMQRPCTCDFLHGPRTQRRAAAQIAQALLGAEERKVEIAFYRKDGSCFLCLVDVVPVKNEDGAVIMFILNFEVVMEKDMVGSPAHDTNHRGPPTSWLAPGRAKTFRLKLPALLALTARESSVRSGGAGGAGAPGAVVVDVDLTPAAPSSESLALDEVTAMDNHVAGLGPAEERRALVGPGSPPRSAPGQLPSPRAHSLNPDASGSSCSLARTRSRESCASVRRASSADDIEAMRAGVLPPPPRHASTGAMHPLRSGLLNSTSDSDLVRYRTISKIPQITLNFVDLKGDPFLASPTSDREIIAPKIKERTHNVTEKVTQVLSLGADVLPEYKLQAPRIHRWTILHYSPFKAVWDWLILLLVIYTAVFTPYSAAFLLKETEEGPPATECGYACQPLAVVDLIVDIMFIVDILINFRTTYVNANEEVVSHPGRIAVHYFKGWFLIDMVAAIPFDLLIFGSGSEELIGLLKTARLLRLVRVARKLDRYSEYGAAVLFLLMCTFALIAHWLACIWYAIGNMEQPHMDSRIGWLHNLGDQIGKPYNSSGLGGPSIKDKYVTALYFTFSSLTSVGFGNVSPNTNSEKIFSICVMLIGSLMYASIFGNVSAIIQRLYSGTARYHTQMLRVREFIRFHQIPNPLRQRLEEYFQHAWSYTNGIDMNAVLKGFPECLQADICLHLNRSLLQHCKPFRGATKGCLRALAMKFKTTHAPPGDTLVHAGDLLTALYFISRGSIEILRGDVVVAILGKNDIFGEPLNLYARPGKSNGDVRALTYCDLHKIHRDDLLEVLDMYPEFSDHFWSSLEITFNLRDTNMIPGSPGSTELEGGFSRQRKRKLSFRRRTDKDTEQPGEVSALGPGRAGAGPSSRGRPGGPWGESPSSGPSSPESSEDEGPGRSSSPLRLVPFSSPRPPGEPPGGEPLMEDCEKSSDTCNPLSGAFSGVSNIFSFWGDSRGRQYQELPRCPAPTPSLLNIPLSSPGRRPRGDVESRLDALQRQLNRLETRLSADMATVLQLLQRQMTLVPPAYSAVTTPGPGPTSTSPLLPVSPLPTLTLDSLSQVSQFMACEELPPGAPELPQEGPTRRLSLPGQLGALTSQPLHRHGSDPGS
KCNK9 block: human KCNK9 channel inhibition; HEK293 KCNK9, FluxOR thallium flux fluorescence; active compounds read low; B-score at 10 µM; hit rate 1.2% among 310,000;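 active = ratio B-score over 3 SD below the library mean, with starting fluorescence within 5 SD of its mean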;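 also: negative B-score means less thallium flux so channel inhibition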
KCNQ1 block: human KCNQ1 channel inhibition | P51787 | CHO-K1 KCNQ1, FluxOR thallium flux fluorescence; active compounds read high | B-score at 10 µM | hit rate 1.3% among 310,000 | AID 2642;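 active = compounds whose thallium flux B-score, printed positive for inhibition, exceeds three library SD while starting fluorescence stays within three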;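 also: channel opened by potassium depolarization with thallium stimulus after 20 min compound exposure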
Numbers stand for hits; - = inactive; . = not tested or not shown. In the library only some 3.7% were active in any assay of this set; here they are far more common.

SMILES	KCNK3 inh	Kir21 block	KCNQ1 pot	hERG rescue	KCNK9 block	KCNQ1 block
CC(C)c1ccc(C2C3CSCC=C3C(C#N)=C(N)C2(C#N)C#N)cc1 (centres undefined)	.	-	-	-	-	12
N#CC1=C(SCC(=O)c2cc3ccccc3oc2=O)NC(=O)C(C#N)C12CCCC2 (centres undefined)	-	-	-	-	-	7
CN(C(=O)COC(=O)CNC(=O)C12CC3CC(CC(C3)C1)C2)C1CCS(=O)(=O)C1 (centres undefined)	-	-	-	-	-	-
Cc1ccc(C(=O)NC(=S)N2CCN(c3ccccc3F)CC2)cc1	-	-	-	-	-	-
O=C(Cc1cccs1)N1CCN(S(=O)(=O)c2ccc(F)c(F)c2)CC1	-	.	.	.	.	.
COc1ccc(CCNCC(O)Cn2c3ccccc3c3ccccc32)cc1OC (centres undefined)	-	-10	-	-	-	-
CN(C)CCCCOc1ccccc1-c1ccccc1	-	-	-	-	-	-
Cc1onc(-c2ccccc2Cl)c1C(=O)Nc1nnc(-c2ccc(F)cc2)s1	-	-	-	-	-	-
COc1ccc(OCC(O)Cn2c(N)nc3c2c(=O)[nH]c(=O)n3C)cc1 (centres undefined)	-	-	-	-	-	-
CCN(CC)C(=O)Cn1cc(C(=O)C(=O)N2CCN(C)CC2)c2ccccc21	-	-	-	-	-	-
Cc1ccnc(NC(=O)CCC(=O)N(CC(=O)NC(C)(C)C)c2ccc3c(c2)OCCO3)c1	-	-	-	-	-	-
O=C1C2CC=CCC2C(=O)N1c1ccc(Cc2ccncc2)cc1 (centres undefined)	-	-	-	5.0	-	-
COc1ccc(C)cc1Nc1n[n+](-c2ccccc2)c(-c2cc(OC)c(OC)cc2Br)s1	-	-6	-	-	-	7
O=C(Nc1ccccc1C(=O)O)c1ccc2c(c1)C(=O)N(c1cccc([N+](=O)[O-])c1)C2=O	-	-	-	7.0	-	-
CC(C)NC(=NCc1ccc(Cl)cc1Cl)Nc1ccccc1	-	-	-	-	-	6
COc1ccc(-c2nc(-c3cccs3)c(-c3cccs3)[nH]2)cc1OC	-	-	-	-	-	7
Cc1ccccc1Cn1c(O)c(N=NC(=S)Nc2ccccc2F)c2ccccc21	-	-	-	36	-	-
COc1cc(C#N)c(N=C(SCC#N)N2CCOCC2)cc1OC	-	-	-	-	-	-
O=C(NNc1nc2c(F)cc(F)cc2s1)c1ccccc1	-	-	61	-	-	-
COc1ccc(Nc2c3c(nc4ccc(C)cc24)CCC3)cc1	-	-	-	-	-	8
CCCCN1C(=S)NC[C@@H]1c1ccccc1	-	-	-	-	-	-
O=C(NC1CCCCCC1)c1cc(S(=O)(=O)N2CCOCC2)ccc1F	-	-	-	-	-	-
Cc1cc(NC(=O)CSCC(=O)N(C)Cc2c(F)cccc2Cl)no1	-	-	-	-	-	-
COc1ccccc1CCNC(=O)COc1cccc2c1OC(C)(C)C2	-	-6.38	-	-	-	-
Cc1ccc(NC(=O)C(Nc2ccccc2)c2ccccc2)cc1 (centres undefined)	-	-	-	-	-	-
SMILES	KCNK3 inh	Kir21 block	KCNQ1 pot	hERG rescue	KCNK9 block	KCNQ1 block
COc1ccc(CNCC(O)COc2ccc(C(C)(C)c3ccccc3)cc2)cc1 (centres undefined)	-	-5.7	-	-	-	-
O=C(NC(=S)N1CCN(c2ccc(C(F)(F)F)cc2[N+](=O)[O-])CC1)c1cccs1	-	-	10	-	-	-
CC(=O)NNc1ncnc2ccccc12	-	-	-	-	-	-
CCOc1ccc(OCCC(=O)N2CCc3cc(OC)c(OC)cc3C2)cc1	-	-	-	-	-	-
O=S(=O)(Nc1cccc(CCc2ccccn2)c1)c1ccc(Cl)cc1	-	-9.2	-	-	-	-
Cc1ccc(NC(=S)NCCSc2ccc(Cl)cc2)c(C)c1	-	-	-	-	-	-
O=C(COC(=O)/C=C/c1ccc(OC(F)F)cc1)Nc1ccc2[nH]c(=O)[nH]c2c1	-	.	.	.	.	.
CS(=O)(=O)N1Cc2ccccc2CC1C(=O)OCC(=O)NCCc1ccc(S(N)(=O)=O)cc1 (centres undefined)	-	.	.	.	.	.
CN(C(=O)CC1C(=O)NCCN1Cc1ccccc1C(F)(F)F)C1CCOCC1 (centres undefined)	-	-	-	-	-	-
O=C(Cn1c(=O)n(CC(=O)NCc2ccccc2)c2ccccc21)NCc1ccccc1	-	-	-	-	-	-
O=C(N/N=C/c1ccc(Sc2ccccn2)o1)c1cc2ccccc2cc1O	-	-	18	-	-	-
Cc1ccc(CSCc2nc3ccccc3[nH]2)cc1	-	-	-	-	-	-
Cc1nn(C)c(C)c1CNC(=O)Nc1ccc2c(c1)OCO2	-	-	-	7.4	-	-
COc1ccc(C2=NN(C(=O)CN3CCCCC3)C(c3ccc(C)cc3)C2)cc1 (centres undefined)	-	-	-	-	-	6
CCOc1ccc(CCNC(=O)C2(c3ccccc3)CC2)cc1OCC	-	-4.52	-	-	-	-
Cc1cccc2sc(NC(=O)C3CC3)nc12	-	-	-	-	-	-
Oc1c(N=NC(=S)Nc2ccccc2F)c2ccccc2n1Cc1ccccc1F	-	-	23	29	-	-
NC(=O)c1ccc(-c2nnn(CC(=O)Nc3cccc(S(=O)(=O)N4CCCC4)c3)n2)cc1	-	.	.	.	.	.
COc1ccc(CN(C)S(=O)(=O)c2nnc(NC(=O)c3ccccc3)s2)cc1OC	-	-	-	-	-	-
O=C(c1ccc([N+](=O)[O-])cc1)N1CCC(Cc2ccccc2)CC1	-	-	-	-	-7.4	-
O=C(NC(=S)NC1CCCCC1)c1ccc(F)cc1	-	-	-	-	-	-
CC1CCCN(C2(O)C(=O)Nc3ccc([N+](=O)[O-])cc32)C1 (centres undefined)	-	-	-	-	-	-
CC(C)Nc1nc(Oc2ccc(Cl)cc2Cl)cc(C(F)(F)F)n1	-	-	-	-	-	7
CC(C)CNC(=S)NNC(=O)c1csc2c1CCC(C)C2 (centres undefined)	-	-	-	-	-	-
Cc1ccc(C(=O)OCC(=O)NCc2cccc(Cl)c2)cc1S(=O)(=O)N1CCCCC1	-	.	.	.	.	.
SMILES	KCNK3 inh	Kir21 block	KCNQ1 pot	hERG rescue	KCNK9 block	KCNQ1 block
Cc1cc(N2CCN(c3cccc(C)c3C)CC2)nc(-c2ccccc2)n1	-	-	-	-	-6.57	-
CC(c1ccccn1)N(C)C(=O)c1ccc2nc(Cc3ccccc3F)oc2c1 (centres undefined)	-	-	-	-	-	-
Cc1c(O)ccc2cc(S(=O)(=O)c3ccccc3)c(=O)oc12	-	-	-	-	-	11
Cc1ccc(CN2CCSc3ccc(C(=O)NCCCN4CCOCC4)cc32)cc1	-	-	-	-	-	-
Cc1ccc(S(=O)(=O)NC(CC(C)C)C(=O)Nc2ccncc2)cc1 (centres undefined)	-	-	-	-	-	-
FC(F)Sc1ccc(NC(=S)NCC2CCCCC2)cc1	-	-	-	-	-7.3	9
